Results from ChEMBL document CHEMBL4725312, “Pre-clinical evidences of the antileishmanial effects of diselenides and selenocyanates” (Bioorg Med Chem Lett, 2020).
Activity calls are given as the source filed them. The rule behind the calls is not given here.

Key:
Leishmania infantum [1] = assay: Antileishmanial activity against axenic amastigote state of Leishmania infantum infected in human THP-1 cells at 3 uM incubated for 48 hrs; format: functional, organism-based
How it was run: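 THP-1 cells infected with L. infantum amastigotes were exposed to compounds at 3 μM for 48 h. Infection rate was the read-out, with autofluorescence correction applied, and results were reported as means.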

THP-1 = assay: Cytotoxicity against human THP-1 cells assessed as reduction in cell viability incubated for 24 hrs; format: cell-based; details: THP-1, 24 h
[2] = Inhibition of trypanothione reductase (unknown origin)
How it was run: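 Trypanothione reductase inhibition was expressed as IC50, with mepacrine run alongside as the positive-control TryR inhibitor.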

Leishmania infantum [3] = assay: Antileishmanial activity against axenic amastigote state of Leishmania infantum incubated for 24 hrs; format: functional, organism-based
[4] = Ratio of IC50 for human THP1 cells to IC50 for axenic amastigote state of Leishmania infantum
How it was run: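 Selectivity index was calculated as the THP-1 cytotoxicity IC50 (24 h exposure) divided by the IC50 against L. infantum amastigotes.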

[5] = Ratio of IC50 for mepacrine to IC50 for test compound for inhibition of trypanothione reductase (unknown origin)
How it was run: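 Trypanothione reductase inhibition assay, with mepacrine run alongside as the positive-control TryR inhibitor. The value is mepacrine IC50 divided by test-compound IC50 in the same assay.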

Row | IC50 [2] [µM] | IC50 (Leishmania infantum [3]) [µM] | Compound | Activity (Leishmania infantum [1]) | IC50 (THP-1) [µM] | Ratio IC50 [4] | Ratio IC50 [5]
1 | 21.8 | 2.07 | O=C1c2ccccc2C(=O)N1c1ccc([Se][Se]c2ccc(N3C(=O)c4ccccc4C3=O)cc2)cc1 | Active | 23 | 11.08 | 
2 |  | 10.7 | N#C[Se]c1ccc(NC(=O)c2ccccc2-c2ccccc2C(=O)O)cc1 |  | > 25 | >2.34 | 
3 |  | 13.5 | CSc1ccc(C(=O)NC(=[Se])Nc2ccc([Se][Se]c3ccc(NC(=[Se])NC(=O)c4ccc(SC)cc4)cc3)cc2)cc1 |  | > 25 | >1.85 | 
4 |  | 6.18 | O=C(NC(=[Se])Nc1ccc([Se][Se]c2ccc(NC(=[Se])NC(=O)c3cc4ccccc4nc3-c3ccccc3)cc2)cc1)c1cc2ccccc2nc1-c1ccccc1 |  | 8.5 | 1.34 | 
5 |  | > 25 | O=C(NC(=[Se])Nc1ccc([Se][Se]c2ccc(NC(=[Se])NC(=O)c3ccc(Cl)cc3)cc2)cc1)c1ccc(Cl)cc1 |  | > 25 |  | 
6 |  | > 25 | O=C(O)/C=C\C(=O)Nc1ccc([Se][Se]c2ccc(NC(=O)/C=C\C(=O)O)cc2)cc1 |  | > 25 |  | 
7 |  | 2.27 | O=C(NC(=[Se])Nc1ccc([Se][Se]c2ccc(NC(=[Se])NC(=O)c3ccc([N+](=O)[O-])cc3)cc2)cc1)c1ccc([N+](=O)[O-])cc1 |  | > 25 | >11.01 | 
8 |  | 12.1 | O=C(O)COCC(=O)Nc1ccc([Se][Se]c2ccc(NC(=O)COCC(=O)O)cc2)cc1 |  | > 25 | >2.06 | 
9 | 0.23 | 1.54 | O=C1C=CC(=O)N1c1ccc([Se][Se]c2ccc(N3C(=O)C=CC3=O)cc2)cc1 | Active | 15.2 | 9.91 | 30
10 |  | 14.6 | O=C(NC(=[Se])Nc1ccc([Se][Se]c2ccc(NC(=[Se])NC(=O)c3cc4ccccc4s3)cc2)cc1)c1cc2ccccc2s1 |  | > 25 | >1.71 | 
11 |  |  | CCCCCCCCCCCCCCCCCCOCC(COP(=O)([O-])OCC[N+](C)(C)C)OC (centres undefined) [EDELFOSINE] | Active |  | 6.01 | 
12 | 25 | 1.31 | O=C(O)C1C2C=CC(O2)C1C(=O)Nc1ccc([Se][Se]c2ccc(NC(=O)C3C4C=CC(O4)C3C(=O)O)cc2)cc1 (centres undefined) | Active | > 25 | >19.13 | 
13 |  | 3.08 | O=C(NC(=[Se])Nc1ccc([Se][Se]c2ccc(NC(=[Se])NC(=O)c3cnc4ccccc4c3)cc2)cc1)c1cnc2ccccc2c1 |  | 12.8 | 4.15 | 
14 |  | 9.22 | COc1cc(OC)cc(C(=O)NC(=[Se])Nc2ccc([Se][Se]c3ccc(NC(=[Se])NC(=O)c4cc(OC)cc(OC)c4)cc3)cc2)c1 |  | > 25 | >2.77 | 
15 |  | 4.57 | O=C(O)c1ccccc1C(=O)Nc1ccc([Se][Se]c2ccc(NC(=O)c3ccccc3C(=O)O)cc2)cc1 |  | > 25 | >5.47 | 
16 |  | 7.9 | O=C(O)CCC(=O)Nc1ccc([Se][Se]c2ccc(NC(=O)CCC(=O)O)cc2)cc1 |  | > 25 | >3.16 | 
17 |  | 0.35 | O=C(NC(=[Se])Nc1ccc([Se][Se]c2ccc(NC(=[Se])NC(=O)c3ccno3)cc2)cc1)c1ccno1 |  | 1.07 | 3.1 | 
18 |  |  | CCCCCCCCCCCCCCCCOP(=O)([O-])OCC[N+](C)(C)C [MILTEFOSINE] |  |  | 6.51 | 
19 |  | 4.55 | O=C(NC(=[Se])Nc1ccc([Se][Se]c2ccc(NC(=[Se])NC(=O)c3cccs3)cc2)cc1)c1cccs1 |  | 22.2 | 4.87 | 
20 |  | 9.98 | O=C(NC(=[Se])Nc1ccc([Se][Se]c2ccc(NC(=[Se])NC(=O)c3ccc4c(c3)OCO4)cc2)cc1)c1ccc2c(c1)OCO2 |  | 13.5 | 1.35 | 
21 |  | 10.4 | O=C1COCC(=O)N1c1ccc([Se][Se]c2ccc(N3C(=O)COCC3=O)cc2)cc1 |  | 8.53 | 0.82 | 
22 |  | > 25 | O=C(NC(=[Se])Nc1ccc([Se][Se]c2ccc(NC(=[Se])NC(=O)c3ccccc3)cc2)cc1)c1ccccc1 |  | > 25 |  | 
23 | 18.5 | 2.03 | O=C(O)C1CCCCC1C(=O)Nc1ccc([Se][Se]c2ccc(NC(=O)C3CCCCC3C(=O)O)cc2)cc1 (centres undefined) | Active | > 25 | >12.31 | 
24 | 17 |  | CCN(CC)CCCC(C)Nc1c2ccc(Cl)cc2nc2ccc(OC)cc12 (centres undefined) [QUINACRINE] |  |  |  | 
25 | 9.22 | 0.67 | O=C(NC(=[Se])Nc1ccc([Se][Se]c2ccc(NC(=[Se])NC(=O)c3ccco3)cc2)cc1)c1ccco1 | Active | 7.44 | 11.19 | 
26 |  | 15 | Cc1ccc(C(=O)NC(=[Se])Nc2ccc([Se][Se]c3ccc(NC(=[Se])NC(=O)c4ccc(C)cc4)cc3)cc2)cc1 |  | > 25 | >1.66 | 
27 |  | 5.57 | O=C(NC(=[Se])Nc1ccc([Se][Se]c2ccc(NC(=[Se])NC(=O)c3sccc3Cl)cc2)cc1)c1sccc1Cl |  | > 25 | >4.48 | 

Row | Compound | IC50 [2] [µM] | IC50 (Leishmania infantum [3]) [µM] | Activity (Leishmania infantum [1]) | IC50 (THP-1) [µM] | Ratio IC50 [4] | Ratio IC50 [5]
28 | N#C[Se]c1ccc(NC(=O)/C=C\C(=O)O)cc1 |  | > 25 |  | > 25 |  | 
29 | N#C[Se]c1ccc(NC(=O)c2ccccc2C(=O)O)cc1 |  | > 25 |  | > 25 |  | 
30 | N#C[Se]c1ccc(NC(=O)C2C3C=CC(O3)C2C(=O)O)cc1 (centres undefined) | 0.54 | 3.22 | inactive | 21.5 | 7.76 | 30
31 | N#C[Se]c1ccc(NC(=O)C2CCCCC2C(=O)O)cc1 (centres undefined) |  | 10.6 |  | > 25 | >2.35 | 
32 | N#C[Se]c1ccc(NC(=O)COCC(=O)O)cc1 |  | > 25 |  | > 25 |  | 
33 | N#C[Se]c1ccc(NC(=O)CCC(=O)O)cc1 |  | 11.3 |  | > 25 | >2.2 | 
34 | N#C[Se]c1ccc(NC(=O)c2nccnc2C(=O)O)cc1 |  | > 25 |  | > 25 |  | 
